Laboratory results reported in ChEMBL document CHEMBL1121923, “N2- and C-7 substituted actinomycin D analogues: synthesis, DNA-binding affinity, and biochemical and biological properties. Structure-activity relationship” (J Med Chem, 1981).
≈ marks a conversion by molar mass, not a printed value. *1 amine or outer side, *2 acyl side, *3 side chain or, on linkers, in order; H or OH if unused. Where a SMILES comes first, the peptide text is derived from it. Bridges are numbered along the chain shown (N, C = ends). Roman numbers before positions name the chains, in order. [ ]: non-standard residue; d: D form. Actinocin(9to1) = Cc1c2oc3c(C)ccc(C(=O)[*:1])c3nc-2c(C(=O)[*:2])c(N)c1=O; NMeV = CN[C@H](C(=O)O)C(C)C; Sar = CNCC(=O)O

Key:
[1] = system: CCRF-CEM; assay: In vitro antitumor activity against human lymphoblastic leukemia cells.; assay type: functional; conditions: read-out: ID50 (the source's name)
In short: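 Human lymphoblastic leukemia CCRF-CEM cells grown in suspension culture; growth inhibition in vitro; ID50 (ng/mL) reported as the 50% inhibitory dose.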

[2] = system: P388; assay: Concentration required for 50% inhibition of incorporation of labeled uridine by P388 cells for the synthesis of RNA (in vitro); assay type: functional; conditions: Mus musculus, read-out: ED50 (the source's name)
[3] = system: P388; assay: Concentration required for 50% inhibition of incorporation of labeled thymidine by p388 cells for synthesis of DNA (in vitro); assay type: functional; conditions: Mus musculus, read-out: ED50 (the source's name)
[4] = system: P388; assay: Percent of increased life span of P388 cells implanted CDF1 male mice; assay type: functional, Mus musculus
In short: (§1)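 CDF1 male mice, groups of seven, given 10^6 P388 cells ip on day 0; drug ip in 5% DMSO–saline on days 1, 5 and 9; controls received vehicle; range of doses tested, optimal nontoxic dose listed; median survival time; %ILS = (treated − control)/control × 100; average of two or more experiments.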

[5] = system: P388; assay: Optimal dose for antitumor activity was measured in P388 cells of CDF1 male mice in vivo; Highest dose tested; assay type: functional, Mus musculus; in short: as §1
[6] = system: P388; assay: Median survival time of the P388 cells implanted CDF1 male mice in vivo; assay type: functional, Mus musculus; in short: as §1
[7] = system: Calf thymus DNA; assay: Apparent number of binding sites per base pairs in DNA; Not measurable; assay type: nucleic-acid assay; conditions: Bos taurus
In short: (§2)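 Calf thymus DNA; spectral titration; binding isotherms in 0.01 M phosphate buffer, pH 7.0, 20 °C; Kapp (per base pair) and Bapp (drug binding sites per base pair) taken from Scatchard plot.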

[8] = system: Calf thymus DNA; assay: Apparent binding constant against calf thymus DNA-drug complex; Not measurable; assay type: nucleic-acid assay; conditions: Bos taurus; in short: as §2
[9] = system: P388; assay: Concentration required for 50% inhibition of incorporation of labeled uridine by P388 cells for the synthesis of RNA (in vitro); e indicates values are high and variable; assay type: functional, cell-based; conditions: Mus musculus
[10] = system: P388; assay: Concentration required for 50% inhibition of incorporation of labeled thymidine by p388 cells for synthesis of DNA (in vitro); e indicates values are high and variable; assay type: functional, cell-based; conditions: Mus musculus
[11] = system: Calf thymus DNA; assay: Apparent binding constant calf thymus DNA-drug complex; assay type: nucleic-acid assay; conditions: Bos taurus; in short: as §2
[12] = organism: Bos taurus; assay: Thermal denaturation (deltaTm) of compound against calf thymus DNA was measured; assay type: ADME; conditions: cattle, in vitro
In short: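 Calf thymus DNA (MW 100 000–500 000) in 0.01 M phosphate, 5 × 10^-3 M EDTA, pH 7.0; drug 7 × 10^-4 M, DNA nucleotide 7 × 10^-3 M; 259 nm absorbance read at 0.25–1.0 °C steps; Tm taken at 50% hyperchromicity; ΔTm = complex Tm minus DNA Tm.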

[13] = system: Calf thymus DNA; assay: Apparent number of binding sites per base pairs in DNA; assay type: nucleic-acid assay; conditions: Bos taurus; in short: as §2
[14] = system: P388; assay: Optimal dose for antitumor activity was measured in P388 cells of CDF1 male mice in vivo; assay type: functional, Mus musculus; in short: as §1

Structure (SMILES)	IC50 [1]	ILS [4]	Highest dose tested [5]	MST [6]	Bapp [7]	ED50 [9]	ED50 [10]	further results
Cc1c2oc3c(C)ccc(C(=O)N[C@@H]4C(=O)N[C@H](C(C)C)C(=O)N5CCC[C@H]5C(=O)N(C)CC(=O)N(C)[C@@H](C(C)C)C(=O)O[C@@H]4C)c3nc-2c(C(=O)N[C@@H]2C(=O)N[C@H](C(C)C)C(=O)N3CCC[C@H]3C(=O)N(C)CC(=O)N(C)[C@@H](C(C)C)C(=O)O[C@@H]2C)c(NCCCCCN)c1=O	0.85 µg/mL (≈ 0.634 µM)	64%	1.8 mg/kg	18 days	–	–	–	EC50 [2]: 460 nM; EC50 [3]: > 4600 nM
Cc1c2oc3c(C)c(OC(=O)c4ccc5ccccc5c4)cc(C(=O)N[C@@H]4C(=O)N[C@H](C(C)C)C(=O)N5CCC[C@@H]5C(=O)N(C)CC(=O)N(C)[C@@H](C(C)C)C(=O)O[C@@H]4C)c3nc-2c(C(=O)N[C@H]2C(=O)N[C@@H](C(C)C)C(=O)N3CCC[C@H]3C(=O)N(C)CC(=O)N(C)[C@H](C(C)C)C(=O)O[C@H]2C)c(N)c1=O	–	–	–	–	Not measurable	High and variable values	High and variable values	K app [8]: Not measurable
CCCCCCCOc1cc(C(=O)N[C@@H]2C(=O)N[C@H](C(C)C)C(=O)N3CCC[C@H]3C(=O)N(C)CC(=O)N(C)[C@@H](C(C)C)C(=O)O[C@@H]2C)c2nc3c(C(=O)N[C@@H]4C(=O)N[C@H](C(C)C)C(=O)N5CCC[C@H]5C(=O)N(C)CC(=O)N(C)[C@@H](C(C)C)C(=O)O[C@@H]4C)c(N)c(=O)c(C)c-3oc2c1C	3 µg/mL (≈ 2.19 µM)	24%	0.9 mg/kg	13 days	–	–	–	–
Cc1c2oc3c(C)c(OCc4ccc(Cl)cc4)cc(C(=O)N[C@@H]4C(=O)N[C@H](C(C)C)C(=O)N5CCC[C@@H]5C(=O)N(C)CC(=O)N(C)[C@@H](C(C)C)C(=O)O[C@@H]4C)c3nc-2c(C(=O)N[C@H]2C(=O)N[C@@H](C(C)C)C(=O)N3CCC[C@H]3C(=O)N(C)CC(=O)N(C)[C@H](C(C)C)C(=O)O[C@H]2C)c(N)c1=O	–	–	–	–	Not measurable	High and variable values	High and variable values	K app [11]: 100000 M⁻¹
CCCCCCOc1cc(C(=O)N[C@@H]2C(=O)N[C@H](C(C)C)C(=O)N3CCC[C@@H]3C(=O)N(C)CC(=O)N(C)[C@@H](C(C)C)C(=O)O[C@@H]2C)c2nc3c(C(=O)N[C@H]4C(=O)N[C@@H](C(C)C)C(=O)N5CCC[C@H]5C(=O)N(C)CC(=O)N(C)[C@H](C(C)C)C(=O)O[C@H]4C)c(N)c(=O)c(C)c-3oc2c1C	–	–	–	–	Not measurable	High and variable values	High and variable values	K app [8]: Not measurable
CCCCCCCCCCCNc1c(C(=O)N[C@@H]2C(=O)N[C@H](C(C)C)C(=O)N3CCC[C@H]3C(=O)N(C)CC(=O)N(C)[C@@H](C(C)C)C(=O)O[C@@H]2C)c2nc3c(C(=O)N[C@@H]4C(=O)N[C@H](C(C)C)C(=O)N5CCC[C@H]5C(=O)N(C)CC(=O)N(C)[C@@H](C(C)C)C(=O)O[C@@H]4C)ccc(C)c3oc-2c(C)c1=O	> 15 µg/mL	–	1.15 mg/kg	10 days	–	–	–	–
Cc1c2oc3c(C)c(OCc4ccc(Cl)c(Cl)c4)cc(C(=O)N[C@@H]4C(=O)N[C@H](C(C)C)C(=O)N5CCC[C@@H]5C(=O)N(C)CC(=O)N(C)[C@@H](C(C)C)C(=O)O[C@@H]4C)c3nc-2c(C(=O)N[C@H]2C(=O)N[C@@H](C(C)C)C(=O)N3CCC[C@H]3C(=O)N(C)CC(=O)N(C)[C@H](C(C)C)C(=O)O[C@H]2C)c(N)c1=O	–	–	–	–	Not measurable	High and variable values	High and variable values	K app [11]: 10000 M⁻¹
CCCCCNc1c(C(=O)N[C@@H]2C(=O)N[C@H](C(C)C)C(=O)N3CCC[C@H]3C(=O)N(C)CC(=O)N(C)[C@@H](C(C)C)C(=O)O[C@@H]2C)c2nc3c(C(=O)N[C@@H]4C(=O)N[C@H](C(C)C)C(=O)N5CCC[C@H]5C(=O)N(C)CC(=O)N(C)[C@@H](C(C)C)C(=O)O[C@@H]4C)ccc(C)c3oc-2c(C)c1=O	1.6 µg/mL (≈ 1.21 µM)	18%	1.15 mg/kg	13 days	–	–	–	–
CCCCCCOc1cc(C(=O)N[C@@H]2C(=O)N[C@H](C(C)C)C(=O)N3CCC[C@H]3C(=O)N(C)CC(=O)N(C)[C@@H](C(C)C)C(=O)O[C@@H]2C)c2nc3c(C(=O)N[C@@H]4C(=O)N[C@H](C(C)C)C(=O)N5CCC[C@H]5C(=O)N(C)CC(=O)N(C)[C@@H](C(C)C)C(=O)O[C@@H]4C)c(N)c(=O)c(C)c-3oc2c1C	2.5 µg/mL (≈ 1.84 µM)	24%	0.9 mg/kg	13 days	–	–	–	–
Cc1c2oc3c(C)c(OCc4ccc([N+](=O)[O-])cc4)cc(C(=O)N[C@@H]4C(=O)N[C@H](C(C)C)C(=O)N5CCC[C@@H]5C(=O)N(C)CC(=O)N(C)[C@@H](C(C)C)C(=O)O[C@@H]4C)c3nc-2c(C(=O)N[C@H]2C(=O)N[C@@H](C(C)C)C(=O)N3CCC[C@H]3C(=O)N(C)CC(=O)N(C)[C@H](C(C)C)C(=O)O[C@H]2C)c(N)c1=O	–	–	–	–	Not measurable	High and variable values	High and variable values	K app [11]: 100000 M⁻¹
Cc1c2oc3c(C)ccc(C(=O)N[C@@H]4C(=O)N[C@H](C(C)C)C(=O)N5CCC[C@H]5C(=O)N(C)CC(=O)N(C)[C@@H](C(C)C)C(=O)O[C@@H]4C)c3nc-2c(C(=O)N[C@@H]2C(=O)N[C@H](C(C)C)C(=O)N3CCC[C@H]3C(=O)N(C)CC(=O)N(C)[C@@H](C(C)C)C(=O)O[C@@H]2C)c(NCCCCN)c1=O	0.6 µg/mL (≈ 0.452 µM)	109%	1.8 mg/kg	23 days	–	–	–	EC50 [2]: 346 nM; EC50 [3]: 3300 nM
CCCCCCCCCNc1c(C(=O)N[C@@H]2C(=O)N[C@H](C(C)C)C(=O)N3CCC[C@H]3C(=O)N(C)CC(=O)N(C)[C@@H](C(C)C)C(=O)O[C@@H]2C)c2nc3c(C(=O)N[C@@H]4C(=O)N[C@H](C(C)C)C(=O)N5CCC[C@H]5C(=O)N(C)CC(=O)N(C)[C@@H](C(C)C)C(=O)O[C@@H]4C)ccc(C)c3oc-2c(C)c1=O	11 µg/mL (≈ 7.96 µM)	–	1.8 mg/kg	10 days	–	–	–	–
Cc1c2oc3c(C)ccc(C(=O)N[C@@H]4C(=O)N[C@H](C(C)C)C(=O)N5CCC[C@H]5C(=O)N(C)CC(=O)N(C)[C@@H](C(C)C)C(=O)O[C@@H]4C)c3nc-2c(C(=O)N[C@@H]2C(=O)N[C@H](C(C)C)C(=O)N3CCC[C@H]3C(=O)N(C)CC(=O)N(C)[C@@H](C(C)C)C(=O)O[C@@H]2C)c(N)c1=O [DACTINOMYCIN] (I: T[dV]P[Sar][NMeV] / II: T[dV]P[Sar][NMeV]; ester I:1-I:C, II:1-II:C; linker I:N-II:N via Actinocin(9to1))	0.06 µg/mL (≈ 0.0478 µM)	129%	–	24 days	–	–	–	Delta Tm [12]: 7.1; Bapp [13]: 0.108; K app [11]: 2.3e+07 M⁻¹; EC50 [2]: 46 nM; EC50 [3]: 996 nM; Optimal dose [14]: 0.125 mg/kg
CCCCCCNc1c(C(=O)N[C@@H]2C(=O)N[C@H](C(C)C)C(=O)N3CCC[C@H]3C(=O)N(C)CC(=O)N(C)[C@@H](C(C)C)C(=O)O[C@@H]2C)c2nc3c(C(=O)N[C@@H]4C(=O)N[C@H](C(C)C)C(=O)N5CCC[C@H]5C(=O)N(C)CC(=O)N(C)[C@@H](C(C)C)C(=O)O[C@@H]4C)ccc(C)c3oc-2c(C)c1=O	3 µg/mL (≈ 2.24 µM)	0%	1.2 mg/kg	11 days	–	–	–	–
Cc1c2oc3c(C)c(OC(=O)C45CC6CC(CC(C6)C4)C5)cc(C(=O)N[C@@H]4C(=O)N[C@H](C(C)C)C(=O)N5CCC[C@@H]5C(=O)N(C)CC(=O)N(C)[C@@H](C(C)C)C(=O)O[C@@H]4C)c3nc-2c(C(=O)N[C@H]2C(=O)N[C@@H](C(C)C)C(=O)N3CCC[C@H]3C(=O)N(C)CC(=O)N(C)[C@H](C(C)C)C(=O)O[C@H]2C)c(N)c1=O	–	–	–	–	Not measurable	–	–	K app [8]: Not measurable
